ChEMBL document CHEMBL1130270, “Design of [R-(Z)]-(+)-alpha-(methoxyimino)-1-azabicyclo[2.2.2]octane-3-acetonitri le (SB 202026), a functionally selective azabicyclic muscarinic M1 agonist incorporating the N-methoxy imidoyl nitrile group as a novel ester bioisostere” (J Med Chem, 1997)

Tests used:
[1] = Partition coefficient is determined in octanol/buffer solution at pH 12; type: physicochemical
Rattus norvegicus [2] = test: Dose producing 50% fall in heart rate in anesthetized rats; type: functional
In short: (§1)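 Male Hooded Lister rats (300-380 g) under urethane anaesthesia, 37 °C. Increasing iv doses via femoral vein at 45 min intervals. BP recorded from carotid artery; HR derived from the BP signal. Peak effect within 1 min, expressed as % of predose. Value is the dose giving a transient 50% fall in mean BP or HR; 95% confidence limits.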

Rattus norvegicus [3] = test: Dose producing […] rhythmic slow wave activity in anesthetized rats; type: functional
[4] = Ratio of 50% fall blood pressure to that of rhythmic slow wave activity in anesthetized rats; type: functional
In short: (§2)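 Same anaesthetized-rat dosing as above. Ratio of iv dose giving a transient 50% fall in BP (or HR) to the iv dose giving an arecoline-equivalent (0.32 mg/kg) change in hippocampal theta power.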

[5] = Ratio of 50% fall in heart rate to that of […] slow wave activity in anesthetized rats; type: functional; in short: as §2
Mus musculus [6] = species on record: Mus musculus; test: Extrapyramidal effects was assessed from the dose producing tremors; type: functional
In short: (§3)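 Male CD1 mice (25-35 g), dosed sc. Tremor scored subjectively: 0 absent, 1 mild, 2 moderate, 3 severe.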

Mus musculus [7] = test: Tremorigenic effects were assessed in mice after subcutaneous administration of the compound; type: functional; settings: sc; in short: as §3
Rattus norvegicus [8] = species on record: Rattus norvegicus; test: Dose producing […] rhythmic slow wave activity in rat
[9] = target: Muscarinic acetylcholine receptor; test: In vitro affinity evaluated using [3H]- oxotremorine as radioligand in rat cerebral cortex for muscarinic acetylcholine receptor; type: tissue-based
[10] = target: Muscarinic acetylcholine receptor; test: In vitro affinity evaluated using [3H]- quinuclidinyl benzilate as radioligand in rat cerebral cortex for muscarinic acetylcholine receptor; type: tissue-based
[11] = Dissociation constant is the negative logarithm of the equilibrium coefficient of the neutral and charged forms of the compound; type: physicochemical
Rattus norvegicus [12] = test: Dose producing 50% fall in blood pressure in anesthetized rats; type: functional; in short: as §1
[13] = Distribution coefficient is the ratio of concentration in lipid phase to the concentration of compound in aqueous phase.; type: physicochemical
In short: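 Calculated for pH 7.3, not measured. D is the concentration of compound in the lipid phase divided by the concentration of all species in the aqueous phase.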

[14] = target: T1, Muscarinic acetylcholine receptor M1 (Homo sapiens, UniProt P11229); test: In vitro affinity against human Muscarinic acetylcholine receptor M1 using quinuclidynyl benzylate (QNB)
T1 sequence (P11229 whole entry): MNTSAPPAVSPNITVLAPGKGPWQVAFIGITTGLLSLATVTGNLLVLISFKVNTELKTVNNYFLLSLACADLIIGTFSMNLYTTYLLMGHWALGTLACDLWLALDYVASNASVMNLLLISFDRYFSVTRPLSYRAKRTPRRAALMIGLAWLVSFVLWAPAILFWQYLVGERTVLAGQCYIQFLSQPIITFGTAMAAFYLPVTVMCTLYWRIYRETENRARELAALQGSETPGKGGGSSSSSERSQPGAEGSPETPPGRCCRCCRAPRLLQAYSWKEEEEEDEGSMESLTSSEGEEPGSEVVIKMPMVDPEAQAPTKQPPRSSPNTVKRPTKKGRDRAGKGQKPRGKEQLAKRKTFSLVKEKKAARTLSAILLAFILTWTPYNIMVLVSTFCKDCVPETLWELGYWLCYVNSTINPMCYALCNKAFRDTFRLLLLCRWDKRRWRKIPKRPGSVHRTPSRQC

[15] = target: T2, Muscarinic acetylcholine receptor M3 (Homo sapiens, UniProt P20309); test: In vitro affinity is evaluated, using quinuclidynyl benzylate (QNB) as radioligand in human cloned Muscarinic acetylcholine receptor M3
T2 sequence (P20309 whole entry): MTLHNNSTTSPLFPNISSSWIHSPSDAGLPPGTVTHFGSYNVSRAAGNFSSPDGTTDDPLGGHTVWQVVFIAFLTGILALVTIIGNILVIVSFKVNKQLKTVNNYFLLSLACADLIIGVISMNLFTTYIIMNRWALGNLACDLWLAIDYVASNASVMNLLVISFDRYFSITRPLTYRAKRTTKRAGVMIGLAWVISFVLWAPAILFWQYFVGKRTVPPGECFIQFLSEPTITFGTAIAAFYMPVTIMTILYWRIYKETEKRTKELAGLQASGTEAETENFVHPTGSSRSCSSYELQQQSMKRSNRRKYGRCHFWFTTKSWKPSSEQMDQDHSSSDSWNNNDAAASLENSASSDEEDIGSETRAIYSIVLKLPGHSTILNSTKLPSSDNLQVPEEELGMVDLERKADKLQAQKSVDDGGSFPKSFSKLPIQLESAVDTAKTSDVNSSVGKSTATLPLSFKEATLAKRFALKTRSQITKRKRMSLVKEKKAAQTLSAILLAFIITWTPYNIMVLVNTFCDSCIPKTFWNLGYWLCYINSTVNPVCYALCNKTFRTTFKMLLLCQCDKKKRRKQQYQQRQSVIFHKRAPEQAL

[16] = target: T3, Muscarinic acetylcholine receptor M2 (Homo sapiens, UniProt P08172); test: In vitro affinity is evaluated, using quinuclidynyl benzylate (QNB) as radioligand in human cloned Muscarinic acetylcholine receptor M2
T3 sequence (P08172 whole entry): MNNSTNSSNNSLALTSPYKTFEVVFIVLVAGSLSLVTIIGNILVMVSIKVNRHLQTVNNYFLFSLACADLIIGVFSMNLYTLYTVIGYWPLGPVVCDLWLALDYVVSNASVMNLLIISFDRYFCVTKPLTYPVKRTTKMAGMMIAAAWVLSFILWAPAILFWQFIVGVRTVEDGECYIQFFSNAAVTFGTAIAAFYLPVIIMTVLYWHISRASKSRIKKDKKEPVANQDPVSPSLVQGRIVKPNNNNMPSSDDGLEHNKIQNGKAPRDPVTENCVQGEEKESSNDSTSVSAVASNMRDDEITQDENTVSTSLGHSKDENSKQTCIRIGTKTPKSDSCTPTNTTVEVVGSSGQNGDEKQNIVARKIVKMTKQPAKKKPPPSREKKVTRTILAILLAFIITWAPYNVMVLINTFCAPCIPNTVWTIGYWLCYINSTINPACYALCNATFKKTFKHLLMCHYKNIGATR

[17] = target: T4, Muscarinic acetylcholine receptor M4 (Homo sapiens, UniProt P08173); test: In vitro affinity is evaluated, using quinuclidynyl benzylate (QNB) as radioligand in human cloned Muscarinic acetylcholine receptor M4
T4 sequence (P08173 whole entry): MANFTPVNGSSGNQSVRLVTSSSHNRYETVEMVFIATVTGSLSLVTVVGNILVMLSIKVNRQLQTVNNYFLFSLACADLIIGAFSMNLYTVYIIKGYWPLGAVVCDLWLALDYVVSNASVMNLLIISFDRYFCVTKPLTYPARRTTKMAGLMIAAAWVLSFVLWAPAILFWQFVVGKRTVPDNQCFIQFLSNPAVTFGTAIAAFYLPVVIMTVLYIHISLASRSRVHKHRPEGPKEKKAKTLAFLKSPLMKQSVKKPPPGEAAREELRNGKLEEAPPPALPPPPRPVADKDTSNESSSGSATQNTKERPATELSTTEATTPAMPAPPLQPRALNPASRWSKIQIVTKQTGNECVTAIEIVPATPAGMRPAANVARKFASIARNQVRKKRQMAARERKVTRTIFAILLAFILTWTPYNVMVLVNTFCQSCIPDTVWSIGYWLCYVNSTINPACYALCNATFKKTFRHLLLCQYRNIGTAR

[18] = Ratio of 50% fall in heart rate to that of in blood pressure in anesthetized rats; type: functional
Rattus norvegicus [19] = test: Extrapyramidal effects was assessed from the dose producing tremors in anesthetized rats
Rattus norvegicus [20] = test: Dose producing 50 % fall in heart rate in anesthetized rats; type: functional; in short: as §1
Rattus norvegicus [21] = species on record: Rattus norvegicus; test: Dose inducing hippocampal rhythmic slow wave activity; type: functional, Hippocampus
In short: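 Male Hooded Lister rats (300-380 g) under urethane anaesthesia, pretreated with atropine methyl nitrate 0.1 mg/kg iv. Dosing iv via femoral vein, saline vehicle. Bipolar electrode in right hippocampal CA1; EEG sampled at 128 Hz. Read-out is change in mean theta power (3–7 Hz).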

Rattus norvegicus [22] = test: Dose producing 50 % fall in mean blood pressure in anesthetized rats; type: functional; in short: as §1
[23] = target: T2, Muscarinic acetylcholine receptor M3; test: In vitro affinity is evaluated, using quinuclidynyl benzylate (QNB)radioligand in human cloned Muscarinic acetylcholine receptor M3
In short: (§4)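 Membranes from CHO cells transfected with human m2, m3 or m4 receptors, prepared in 50 mM Tris (pH 7.4 at 37 °C). Displacement of 0.1 nM [3H]QNB; nonspecific binding defined with atropine sulfate. Incubated to equilibrium at 37 °C, ended by rapid vacuum filtration.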

[24] = target: T3, Muscarinic acetylcholine receptor M2; test: In vitro affinity is evaluated, using quinuclidinyl benzilate (QNB) as radioligand in human cloned Muscarinic acetylcholine receptor M2; in short: as §4
[25] = target: T4, Muscarinic acetylcholine receptor M4; test: In vitro affinity is evaluated, using quinuclidynyl benzylate (QNB) radioligand in human cloned Muscarinic acetylcholine receptor M4; in short: as §4
[26] = Ratio of IC50 QNB to that of OXO-M was determined; type: functional
In short: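 Rat cerebral cortex binding: IC50 for displacement of the antagonist [3H]QNB divided by IC50 for displacement of the agonist [3H]oxotremorine-M, used as an efficacy index.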

[27] = Ratio of 50% fall in blood pressure to that of rhythmic slow wave activity in anesthetized rats; type: functional; in short: as §2

SMILES	ED50 (Rattus norvegicus [2])	ED Arec (Rattus norvegicus [3])	Ratio [4]	Ratio [5]	IC50 [9]	IC50 [10]	ED50 (Rattus norvegicus [12])	also measured
CO/N=C(\Cl)C12CCCN(CC1)C2 (centres undefined)	0.24 mg/kg	0.032 mg/kg	10	8.3				logD [1]: 2.12
O=C1CCCN1CC#CCN1CCCC1 [OXOTREMORINE]								Activity (Mus musculus [6]): 3; ED50 (Mus musculus [7]): 0.07 mg/kg; ED Arec (Rattus norvegicus [8]): 0.023 mg/kg
CO/N=C(\Cl)[C@@H]1CN2CC[C@H]1C2					100 nM	8880 nM		
CO/N=C(/C)C12CCCN(CC1)C2 (centres undefined)	0.042 mg/kg	0.068 mg/kg	1	0.6	46 nM	3400 nM	0.068 mg/kg	pKa [11]: 10.1; logD [1]: 1.65; logD [13]: -1.13
CO/N=C(\C#N)C1CN2CCC1CC2 (centres undefined)	> 0.56 mg/kg		>10.9	>10.9				logD [1]: 1.56
CO/N=C/[C@H]1CN2CC[C@H]1C2								IC50 [14]: 10000 nM; IC50 [15]: 2200 nM; IC50 [16]: 220 nM; IC50 [17]: 1100 nM; Ratio [18]: 1.5
CO/N=C(\C#N)[C@H]1CN2CCC1CC2 [SABCOMELINE]			>18.8	>18.8	14 nM	310 nM		ED50 (Mus musculus [7]): > 10 mg/kg; IC50 [14]: 170 nM; IC50 [15]: 60 nM; IC50 [16]: 180 nM; IC50 [17]: 90 nM; ED50 (Rattus norvegicus [19]): 0.12 mg/kg; ED50 (Rattus norvegicus [20]): > 0.32 mg/kg; ED Arec (Rattus norvegicus [21]): 0.017 mg/kg; ED50 (Rattus norvegicus [22]): > 0.32 mg/kg
COC(=O)C1=CCCN(C)C1 [ARECOLINE]	0.024 mg/kg	0.32 mg/kg					0.022 mg/kg	
CO/N=C(\C#N)C12CCCN(CC1)C2 (centres undefined)	0.01 mg/kg		4	2				logD [1]: 1.49; IC50 [14]: 99 nM; IC50 [23]: 28 nM; IC50 [24]: 31 nM; IC50 [25]: 49 nM
CO/N=C(\C#N)[C@@H]1CN2CCC1CC2	> 1 mg/kg	>1 mg/kg			140 nM	1130 nM	> 1 mg/kg	
CO/N=C(\C#N)[C@@H]1CN2CC[C@H]1C2	0.021 mg/kg	0.005 mg/kg	4.8	4.2	21 nM	3175 nM	0.024 mg/kg	IC50 [14]: 1500 nM; IC50 [15]: 1200 nM; IC50 [16]: 700 nM; IC50 [17]: 975 nM
CO/N=C(/C#N)C1CN2CCC1CC2 (centres undefined)					240 nM	1300 nM		
CCN1C(=O)CC2(CCN(C)CC2)C1=O								Activity (Mus musculus [6]): 8.6; ED50 (Mus musculus [7]): 3.8 mg/kg; ED Arec (Rattus norvegicus [8]): 0.35 mg/kg
CO/N=C(\C#N)C12CCN(CC1)C2	0.0044 mg/kg	0.0056 mg/kg	1.8	0.79			0.01 mg/kg	IC50 [14]: 1650 nM; IC50 [15]: 300 nM; IC50 [16]: 240 nM; IC50 [17]: 495 nM
CO/N=C(\C#N)[C@H]1CN2CC[C@H]1C2	0.009 mg/kg	0.0032 mg/kg	4.7	2.8	23 nM	2300 nM	0.015 mg/kg	IC50 [14]: 1180 nM; IC50 [15]: 380 nM; IC50 [16]: 610 nM; IC50 [17]: 800 nM
CCO/N=C/[C@H]1CN2CC[C@H]1C2								ED50 (Rattus norvegicus [20]): > 1.8 mg/kg; Ratio [26]: 23; Ratio [27]: >7.8; Ratio [18]: >7.8
CC#CCO/N=C/[C@H]1CN2CC[C@H]1C2					115 nM	2900 nM		
CO/N=C(\Br)[C@@H]1CN2CC[C@H]1C2					170 nM	2300 nM		
C#CCO/N=C/[C@H]1CN2CC[C@H]1C2								Ratio [18]: 3.7
CO/N=C(\F)C12CCCN(CC1)C2 (centres undefined)	0.024 mg/kg			2				logD [1]: 1.01
CO/N=C(\F)[C@H]1CN2CC[C@H]1C2					8.5 nM			
CO/N=C(\C)C1CN2CCC1CC2 (centres undefined)	> 0.32 mg/kg		>1	>1			> 0.32 mg/kg	logD [1]: 1.88
C=CCO/N=C/[C@H]1CN2CC[C@H]1C2					250 nM	9700 nM		
